The entries come from a sample that favours hits as a whole.
IDH1 R132H inh: inhibitors of IDH1 R132H reductase, primary screen, biochemical, plate reader, single point | inhibition, % at 10 µM | diaphorase/resazurin fluorescence, 60 min | Isocitrate dehydrogenase [NADP] cytoplasmic (Homo sapiens), O75874 | 0.18% of 70,000 active; in the data active = inhibition above about 34%; inconclusive = no clear call, values can overlap the other calls; inactive = below about 11%;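 also: 0% = DMSO and 100% = no enzyme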
T cruzi growth-1: T. cruzi intracellular proliferation inhibitors, primary screen, cell-based, beta-gal Tulahuen parasites, NIH3T3 host, luminescence; 5.9% of 77,000 active; AID 624255, 2012; T. cruzi beta-gal in NIH3T3, GalScreen luminescence, 90 h; inhibition, % at 8.34 µM;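 active = mean inhibition above about 93%, with at least 55% of replicates each passing it, limit read from the data, passing the limit was not always enough; inconclusive = only one of those two conditions holds; inactive = neither condition holds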
KDM4C inh: inhibitors of GASC-1 (KDM4C) histone demethylase, primary screen, biochemical, single concentration HTS | Lysine-specific demethylase 4C (Homo sapiens), Q9H3R0 | GST-KDM4C 2-372, H3K9me3 peptide, LANCE TR-FRET | inhibition, % at 12.5 µM | 0.15% of 96,000 active | AID 720574, 2013;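 active = mean replicate inhibition above about 25%, with at least 55% of replicates also reaching it, limit read from the data, passing the limit was not always enough; inconclusive = only one of those two conditions met; inactive = neither condition met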
Target sequence (Q9H3R0 2-372 limits assumed): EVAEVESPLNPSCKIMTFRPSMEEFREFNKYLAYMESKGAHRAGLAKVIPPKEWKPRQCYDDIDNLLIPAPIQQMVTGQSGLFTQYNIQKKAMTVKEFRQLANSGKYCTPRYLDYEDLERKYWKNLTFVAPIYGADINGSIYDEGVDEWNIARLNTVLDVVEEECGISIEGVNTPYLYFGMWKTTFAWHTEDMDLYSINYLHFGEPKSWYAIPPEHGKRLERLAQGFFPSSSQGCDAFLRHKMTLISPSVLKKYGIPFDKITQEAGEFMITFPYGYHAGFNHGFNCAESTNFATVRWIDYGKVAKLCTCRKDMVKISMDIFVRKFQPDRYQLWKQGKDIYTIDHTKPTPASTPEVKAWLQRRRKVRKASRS
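System: N-terminal GST-fused human GASC-1 (KDM4C) fragment, residues 2-372; amount: enzyme final amount 10 nM; incubation: reaction 30 min RT, detection step 1 h RT; medium: HEPES buffer, pH 7.5, plus ascorbate; technique: LANCE TR-FRET, Eu antibody, ULight-streptavidin, EDTA, ex 340 nm, em 618/671 nm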
T cruzi growth-2: T. cruzi intracellular proliferation inhibitors, confirmation, cell-based, NIH3T3 host, beta-gal parasite, luminescence, cherry-pick | shares compounds with T cruzi growth-1 | T. cruzi beta-gal in NIH3T3, GalScreen luminescence, 90 h | inhibition, % at 8.35 µM | 72% of 5,600 active;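 active = mean replicate inhibition above about 95% and at least 55% of replicates individually reaching it, limit read from the data; inconclusive = only one of the two criteria is met; inactive = neither criterion is met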
T cruzi growth-3: inhibitors of intracellular T. cruzi replication, confirmation, NIH3T3 host cells, beta-gal parasites, cherry-pick, set 2; T. cruzi beta-gal in NIH3T3, GalScreen luminescence, 90 h; shares compounds with T cruzi growth-1; 21% of 5,600 active; inhibition, % at 2.09 µM;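 active = mean inhibition above about 95%, with at least 55% of replicates also reaching it, limit read from the data; inconclusive = meets just one of the two conditions; inactive = meets neither condition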;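 also: plate controls were neutral control median for no effect and positive control median for full effect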
NIH3T3 tox: cytotoxicity in mouse NIH/3T3 fibroblasts, confirmation, cytotoxicity control for T. cruzi proliferation inhibitor project, cell-based, cherry-pick, single point; shares compounds with T cruzi growth-1; NIH/3T3 viability, CellTiter-Glo ATP luminescence, 90 h; cytotoxicity (signal decrease), % at 8.35 µM; 14% of 5,600 active; AID 651742, 2012;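 active = mean signal decrease across replicates above about 35% based on untreated-well scatter, with enough replicates individually passing, limit read from the data; inconclusive = no rule stated though some were filed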;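 also: 0% = median of neutral control wells and 100% = median of positive control wells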
3T3 cytotox 2: NIH/3T3 fibroblast cytotoxicity, confirmation, cytotoxicity control, cell-based, cherry-pick, single point, set 2. shares compounds with T cruzi growth-1. NIH/3T3 viability, CellTiter-Glo ATP luminescence, 90 h. inhibition, % at 24.9 µM. 56% of 5,600 active. AID 651744, 2012;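 active = mean loss of cell viability signal at or above a set limit, and enough replicates individually reaching it; inconclusive = meets only the mean limit or only the replicate share; inactive = meets neither condition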;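 also: 0% = median of neutral control wells and 100% = median of positive control wells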
* hit, by the source's call; ? = inconclusive; · = no result shown.

SMILES	IDH1 R132H inh	T cruzi growth-1	KDM4C inh	T cruzi growth-2	T cruzi growth-3	NIH3T3 tox	3T3 cytotox 2
C[C@H](CO)N1C[C@H](C)[C@@H](CN(C)Cc2ccccc2)Oc2ccc(NC(=O)NC3CCCCC3)cc2C1=O	·	-9	4	·	·	·	·
C[C@H]1CCCCO[C@@H](CN(C)Cc2ccc(C(F)(F)F)cc2)[C@@H](C)CN([C@@H](C)CO)C(=O)c2cc(NC(=O)c3ccncc3)ccc2O1	3	24	0	·	·	·	·
CS(=O)(=O)N1[C@H](C#N)[C@H](c2ccc(C#Cc3cccc(F)c3)cc2)[C@H]1CO	·	?	-3	?	83	0	32*
Cc1ccc(S(=O)(=O)Nc2ccc3c(c2)C(=O)N([C@H](C)CO)C[C@H](C)[C@H](CN(C)S(=O)(=O)c2ccccc2)OCCCC[C@H](C)O3)cc1	1	113*	0	113*	39	-1	-5
O=C(C[C@H]1C[C@H]2c3cc(NC(=O)c4ccc5c(c4)OCO5)ccc3O[C@H]2[C@@H](CO)O1)NCc1ccc(Cl)cc1	0	1	-2	·	·	·	·
Cc1n[nH]c(C)c1S(=O)(=O)N1CCC2(CC1)OCCO2	2	·	·	·	·	·	·
C[C@H](CO)N1C[C@H](C)[C@H](CN(C)Cc2ccc(Cl)c(Cl)c2)Oc2ccc(N(C)C)cc2CC1=O	-1	?	-2	71	12	-4	-1
Cc1ccc(N(CC(=O)Nc2c(C)cc(C)cc2C)S(C)(=O)=O)cc1	0	·	·	·	·	·	·
Cc1ccc(S(=O)(=O)N(C)C[C@@H]2Oc3ncc(C#Cc4ccc(F)cc4)cc3C(=O)N([C@H](C)CO)C[C@@H]2C)cc1	0	-9	-3	·	·	·	·
COC(=O)CCCCCCC(=O)N/N=C/c1ccc(O)c2ccccc12	0	·	·	·	·	·	·
COc1ccc(C)cc1N(CC(=O)Nc1ccc(I)cc1C)S(C)(=O)=O	0	·	·	·	·	·	·
Cc1ccc(S(=O)(=O)Nc2ccc3c(c2)C(=O)N([C@H](C)CO)C[C@H](C)[C@H](CN(C)C(=O)Nc2cccc4ccccc24)OCCCC[C@H](C)O3)cc1	·	92	0	·	·	·	·
CCCC#Cc1ccc2c(c1)O[C@@H](CN(C)S(=O)(=O)c1cccc(F)c1)[C@@H](C)CN([C@@H](C)CO)S2(=O)=O	0	121*	-2	105*	102*	20	84*
COc1cccc(N(CC(=O)Nc2cccc(Cl)c2)S(C)(=O)=O)c1	0	·	·	·	·	·	·
COc1ccccc1CN=c1c([N+](=O)[O-])nn(-c2ccccc2)n1O	0	·	·	·	·	·	·
CCOC(=O)c1c(-c2ccccc2)csc1NC(=O)Cn1cnc2ccccc2c1=O	0	·	·	·	·	·	·
CCN1[C@@H]2c3ccc(-c4cccc(F)c4)c(=O)n3C[C@@H]2[C@@H](CO)[C@@H]1C(=O)N[C@@H](C)c1ccccc1	·	102*	2	25	30	1	25*
C[C@H](CO)N1C[C@H](C)[C@@H](CN(C)S(=O)(=O)c2ccccc2)Oc2ncc(C#CC3CCCCC3)cc2C1=O	1	107*	-1	106*	93	21	85*
CC(C)CC#Cc1ccc2c(c1)O[C@H](CN(C)C(=O)Nc1ccccc1)[C@H](C)CN([C@@H](C)CO)S2(=O)=O	0	107*	-1	108*	?	21	81*
Cc1ccc(-n2c(SCC(=O)Nc3cccc(F)c3)nc3ccccc3c2=O)cc1	0	·	·	·	·	·	·
COCC(=O)N1CC[C@@H]2[C@H]1c1cc(-c3ccc(F)cc3)ccc1N(C)[C@@H]2CO	·	106	4	·	·	·	·
Cc1nn(CC(=O)Nc2ccc(O)cc2)c(C)c1[N+](=O)[O-]	0	·	·	·	·	·	·
CCNC(=O)[C@@H]1[C@@H](CO)[C@@H]2Cn3c(cccc3=O)[C@H]1N2Cc1cc(F)ccc1F	·	·	-1	·	·	·	·
O=C([C@@H]1[C@@H](CO)[C@@H]2Cn3c(ccc(C4=CCCCC4)c3=O)[C@H]1N2)N1CCC(Cc2ccccc2)CC1	·	100*	2	10	18	-21	-21
Cc1ccccc1S(=O)(=O)N1CC[C@@H]2[C@H](CO)Nc3ccc(-c4ccccc4F)cc3[C@@H]21	·	110*	1	97*	77	8	106*
SMILES	IDH1 R132H inh	T cruzi growth-1	KDM4C inh	T cruzi growth-2	T cruzi growth-3	NIH3T3 tox	3T3 cytotox 2
Cc1ccccc1-c1ccc([C@H]2[C@H](CO)N3CCCCN(C(=O)Nc4ccccc4)C[C@@H]23)cc1	·	94	-1	·	·	·	·
OC[C@H]1Nc2ccc(-c3cccc(F)c3)cc2[C@@H]2[C@H]1CCN2Cc1ccc(F)cc1	·	111*	-1	?	112*	51*	105*
Cn1c2ccccc2c2nnc(SCC(=O)Nc3ccc(Cl)cc3)nc21	2	·	·	·	·	·	·
COc1ccccc1-c1ccc2c(c1)O[C@H](CN(C)S(=O)(=O)c1ccc(F)cc1)[C@H](C)CN([C@@H](C)CO)S2(=O)=O	2	99*	-1	95*	85	21	47*
O=C(C1CC1)N1CCCCN2[C@@H](CO)[C@@H](c3ccc(C#CC4CCCC4)cc3)[C@@H]2C1	·	45	0	·	·	·	·
C[C@@H]1CN([C@@H](C)CO)C(=O)c2cccc(NS(=O)(=O)c3cn(C)cn3)c2O[C@H]1CN(C)CC1CCCCC1	·	-9	-1	·	·	·	·
Cc1c(Cl)cccc1NC(=O)CNC(=O)c1ccc([N+](=O)[O-])cc1	0	·	·	·	·	·	·
COc1ccc(C#Cc2ccc([C@H]3[C@H]4CN(C(=O)Nc5ccc(F)cc5)CCCCN4[C@H]3CO)cc2)cc1	·	79	-3	·	·	·	·
COc1ccc(C(=O)CSc2nnc(-c3ccc(Cl)cc3)n2-c2ccc(OC)cc2)cc1	0	·	·	·	·	·	·
C[C@H](CO)N1C[C@H](C)[C@@H](CN(C)S(=O)(=O)c2ccc(F)cc2)Oc2cc(C3=CCCCC3)ccc2S1(=O)=O	·	114*	-1	102*	99*	38*	64*
N#C[C@@H]1[C@H](c2ccc(C#CC3CCCCC3)cc2)[C@H](CO)N1C(=O)Cc1ccccn1	·	98*	0	92	112*	17	28
Cc1cccc(-c2ccc([C@H]3[C@@H](CO)N4CCCCN(S(=O)(=O)c5cccc(C)c5)C[C@H]34)cc2)c1	·	100*	1	88	106*	50*	103*
C[C@@H]1O[C@@H](O[C@@H]2[C@@H](O)[C@H](OCCc3ccc(O)c(O)c3)O[C@H](CO[C@@H]3OC[C@](O)(CO)[C@H]3O)[C@H]2OC(=O)/C=C/c2ccc(O)c(O)c2)[C@H](O[C@@H]2OC[C@H](O)[C@H](O)[C@H]2O)[C@H](O)[C@H]1O	1	·	·	·	·	·	·
COc1cccc(S(=O)(=O)N(C)C[C@@H]2OCc3cn(nn3)CCCC(=O)N([C@@H](C)CO)C[C@@H]2C)c1	·	-110	-1	·	·	·	·

Bioassay records from PubChem.
